Measurements published in ChEMBL document CHEMBL1138768, “A locally active antiinflammatory macrolide (MLD987) for inhalation therapy of asthma” (J Med Chem, 2004).

Key:
[1] = Inhibitory activity against IL-5 production (Anti-CD3 monoclonal antibody stimulated and cultured CD4 positive cells purified from human peripheral blood mononuclear cell); assay type: functional, cell-based
[2] = organism: Rattus norvegicus; experiment: Intratracheal dose that inhibits by 50% the allergen OA-induced eosinophil influx in to the airway lumen of actively sensitized rats after -1h, +24h treatment schedule; assay type: functional; conditions: Trachea, inhaled or nasal
Method in brief: (§1)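 Actively sensitized Brown-Norway rats challenged with ovalbumin (OA). Compound given intratracheally, orally or i.v. either 1 h or 6 h before challenge, with a second dose 24 h after challenge. Eosinophils counted in bronchoalveolar lavage fluid; ED50 is the dose inhibiting OA-induced eosinophil influx by 50%; n = 5–20 rats.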

[3] = Inhibitory activity against IFN-gamma production (Anti-CD3 monoclonal antibody stimulated and cultured CD4 positive cells purified from human peripheral blood mononuclear cell); assay type: functional, cell-based
[4] = organism: Rattus norvegicus; experiment: Intratracheal dose that inhibits by 50% the allergen OA-induced eosinophil influx in to the airway lumen of actively sensitized rats after -6h, +24h treatment schedule; assay type: functional; conditions: Trachea, inhaled or nasal; method in brief: as §1
[5] = tested on: Rattus norvegicus; experiment: Oral dose that inhibits by 50% the allergen OA-induced eosinophil influx in to the airway lumen of actively sensitized rats after -1h, +24h treatment schedule; assay type: functional; method in brief: as §1
[6] = tested on: PBMC; experiment: Inhibitory activity against murine mixed lymphocyte reaction; conditions: Mus musculus
[7] = tested on: Rattus norvegicus; experiment: Oral dose that inhibits by 50% the allergen OA-induced eosinophil influx in to the airway lumen of actively sensitized rats after -6h, +24h treatment schedule; assay type: functional; method in brief: as §1
[8] = Inhibitory activity against IL-2 receptor in human T-cell jurkat cell line stimulated by phytohemagglutininin and phorbol myristate acetate; assay type: cell-based
Method in brief: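 Jurkat human T-cell line carrying an IL-2 reporter gene, stimulated with phytohemagglutinin plus phorbol myristate acetate. Values are mean IC50 ± SEM (n = 3–6) or the mean of two experiments.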

[9] = Inhibitory activity against calcineurin phosphatase; set-up: species or system Homo sapiens
[10] = Inhibitory activity against PPD-induced proliferation of human peripheral blood mononuclear cell (HPBMNC); assay type: functional
Method in brief: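 Human peripheral blood mononuclear cells isolated from blood, stimulated with PPD (M. tuberculosis purified protein derivative). Proliferation read after 5 days in medium with 20% fetal calf serum. Mean IC50 ± SEM (n = 3–6) or the mean of two experiments.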

[11] = tested on: Rattus norvegicus; experiment: Intravenous dose that inhibits by 50% the allergen OA-induced eosinophil influx in to the airway lumen of actively sensitized rats after -6h, +24h treatment schedule; assay type: functional; method in brief: as §1
[12] = tested on: Rattus norvegicus; experiment: Intravenous dose that inhibits by 50% the allergen OA-induced eosinophil influx in to the airway lumen of actively sensitized rats after -1h, +24h treatment schedule; assay type: functional; method in brief: as §1

| Structure (SMILES) | IC50 [1] [pM] | ED50 [2] [mg/kg] | IC50 [3] [pM] | ED50 [4] [mg/kg] | ED50 [5] [mg/kg] | IC50 [6] [pM] | ED50 [7] [mg/kg] | IC50 [8] [pM] | Ki [9] [pM] | IC50 [10] [pM] | ED50 [11] [mg/kg] | ED50 [12] [mg/kg] |
| --- | --- | --- | --- | --- | --- | --- | --- | --- | --- | --- | --- | --- |
| CCCC1O[C@@H]2C[C@H]3[C@@H]4CCC5=CC(=O)C=C[C@]5(C)[C@H]4[C@@H](O)C[C@]3(C)[C@]2(C(=O)CO)O1 (stereo not given in full) [BUDESONIDE] | 120 | 0.5 | 320 | – | – | – | – | – | – | – | – | – |
| C=CC[C@@H]1/C=C(\C)C[C@H](C)C[C@H](OC)[C@H]2O[C@@](O)(C(=O)C(=O)N3CCCC[C@H]3C(=O)O[C@H](/C(C)=C/[C@@H]3CC[C@@H](O)[C@H](OC)C3)[C@H](C)[C@@H](O)CC1=O)[C@H](C)C[C@@H]2OC [TACROLIMUS ANHYDROUS] | 60 | 0.3 | 60 | 0.3 | 10 | 290 | 3 | 190 | 35000 | 180 | 0.3 | 0.3 |
